Source: ChEMBL document CHEMBL4118159, “Discovery of tetrahydroindazoles as a novel class of potent and in vivo efficacious gamma secretase modulators” (Bioorg Med Chem, 2018)
Each block holds one molecule with its values, some of them ahead of it.

Biological target: Gamma-secretase
Assay: Modulation of gamma secretase in human H4 cells expressing human wild type APP assessed as inhibition of amyloid beta 42 production after 22 hrs by electrochemiluminescence assay
Assay type: cell-based
Method in brief: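 H4 cells overexpressing human APPwt, 10,000/well, were exposed to compound 22 h at 37°C, 5% CO2. Supernatant was diluted with medium on an MSD anti-Aβ42 plate and detected with S-tag 6E10 (1:50, 1 h). Read-out was electrochemiluminescence.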

Structure (SMILES): CCc1nnn2c1CCC(Nc1nc3c(-c4ccc(F)cc4C)cccn3n1)C2 (stereo not drawn)
IC50: 0.74 µM

Structure (SMILES): CCn1ncc2c1CCC(Nc1nc3c(-c4ccccc4C)cccn3n1)C2 (stereo not drawn)
IC50: 0.16 µM

Structure (SMILES): CCn1ncc2c1CCC(Nc1nc3c(-c4ccc(F)cc4)cccn3n1)C2 (stereo not drawn)
IC50: 0.18 µM

Structure (SMILES): CCn1ncc2c1CCC(Nc1nc3c(-c4ccc(C)nc4)cccn3n1)C2 (stereo not drawn)
IC50: 0.67 µM

Structure (SMILES): CCCn1ncc2c1CCC(Nc1nc3c(-c4ccc(F)cc4C)cccn3n1)C2 (stereo not drawn)
IC50: 0.06 µM

Structure (SMILES): CCn1ncc2c1CC[C@@H](Nc1nc3c(-c4ccc(F)c(Cl)c4)cccn3n1)C2
IC50: 0.009 µM

Structure (SMILES): CCn1ncc2c1CCC(Nc1nc3c(-c4cncc(Cl)c4)cccn3n1)C2 (stereo not drawn)
IC50: 0.04 µM

Structure (SMILES): Cc1cc(F)ccc1-c1cccn2nc(NC3CCc4c(cnn4CC(C)C)C3)nc12 (stereo not drawn)
IC50: 3.4 µM

Structure (SMILES): CCc1nnc2n1CCC(Nc1nc3c(-c4ccc(F)cc4C)cccn3n1)C2 (stereo not drawn)
IC50: 1.39 µM

Structure (SMILES): CCn1ncc2c1CCC(Nc1nc3c(-c4ccccc4)cccn3n1)C2 (stereo not drawn)
IC50: 0.07 µM

Structure (SMILES): Cc1cc(F)ccc1-c1cccn2nc(Nc3ccc4c(cnn4C)c3)nc12
IC50: 1.2 µM

Results, then the molecule that gave them:

IC50: > 30 µM
Structure (SMILES): CCCCCn1ncc2c1CCC(Nc1nc3c(-c4ccc(F)cc4C)cccn3n1)C2 (stereo not drawn)

IC50: 0.73 µM
Structure (SMILES): CCn1ncc2c1CCC(Nc1nc3c(-c4cnccc4C)cccn3n1)C2 (stereo not drawn)

IC50: 0.06 µM
Structure (SMILES): CCn1ncc2c1CCC(Nc1nc3c(-c4ccccc4Cl)cccn3n1)C2 (stereo not drawn)

IC50: 0.2 µM
Structure (SMILES): CCn1ncc2c1CCC(Nc1nc3c(-c4cncc(OC)c4)cccn3n1)C2 (stereo not drawn)

IC50: 0.02 µM
Structure (SMILES): CCn1ncc2c1CCC(Nc1nc3c(-c4ccc(F)c(Cl)c4)cccn3n1)C2 (stereo not drawn)

IC50: 0.5 µM
Structure (SMILES): CCn1ncc2c1CCC(Nc1nc3c(-c4cccnc4OC)cccn3n1)C2 (stereo not drawn)

IC50: 0.2 µM
Structure (SMILES): CCn1ncc2c1CCC(Nc1nc3c(-c4cncc(C)c4)cccn3n1)C2 (stereo not drawn)
